Measured values as given in ChEMBL document CHEMBL4043131, “New prodrugs of two pyrimidine acyclic nucleoside phosphonates: Synthesis and antiviral activity” (Bioorg Med Chem, 2017).
The source made the active and inactive calls. No cut-off for these calls is given here.

Columns and labels:
Vaccinia virus = test: Antiviral activity against Vaccinia virus Lederle infected in HEL cells assessed as inhibition of virus-induced cytopathic effect; type: functional, cell-based; conditions: Orthopoxvirus vaccinia
Sindbis virus = test: Antiviral activity against Sindbis virus infected in African green monkey Vero cells assessed as inhibition of virus-induced cytopathic effect; type: functional
How it was run: (§1)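 Confluent cell monolayers were infected with 100 CCID50 of virus (1 CCID50 = dose infecting 50% of cultures) and incubated with varying compound concentrations. Cytopathicity was scored once complete in untreated infected controls.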

[1] = Antiviral activity against Respiratory syncytial virus A strain long infected in human HeLA cells assessed as inhibition of virus-induced cytopathic effect; type: functional, cell-based; how it was run: as §1
Human alphaherpesvirus 2 = test: Antiviral activity against Herpes simplex virus 2 G infected in HEL cells assessed as inhibition of virus-induced cytopathic effect; type: functional, cell-based; conditions: Human alphaherpesvirus 2, strain G; how it was run: as §1
[2] = system: Mammalian orthoreovirus 1; test: Antiviral activity against Reovirus-1 infected in African green monkey Vero cells assessed as inhibition of virus-induced cytopathic effect; type: functional; how it was run: as §1
Human alphaherpesvirus 3 [3] = test: Antiviral activity against wild type thymidine kinase expressing Varicella-Zoster virus Oka infected in HEL cells assessed as inhibition of virus-induced plaque formation; type: functional, cell-based; conditions: Human alphaherpesvirus 3, Oka
How it was run: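 Confluent HEL cultures were inoculated with 20 PFU of VZV and incubated with varying compound concentrations. Plaques were counted once formation was complete in untreated infected controls.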

HEL = test: Cytotoxicity against HEL cells assessed as reduction in cell growth after 3 days by coulter counter method; type: cell-based; conditions: human, hel, 72 h
How it was run: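 HEL cells were seeded at 5 × 10³ cells/well and grown for 24 h, then given medium containing graded compound concentrations. After 3 days at 37 °C, cells were counted by Coulter counter.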

Influenza A virus H3N2 = test: Antiviral activity against Influenza A virus H3N2 infected in HEL cells assessed as inhibition of virus-induced cytopathic effect; type: functional, cell-based
Feline coronavirus = test: Antiviral activity against Feline coronavirus infected in CRFK cells assessed as inhibition of virus-induced cytopathic effect; type: functional, cell-based
Coxsackievirus B4 = test: Antiviral activity against Coxsackie virus B4 infected in human HeLA cells assessed as inhibition of virus-induced cytopathic effect; type: functional, cell-based; how it was run: as §1
Human respirovirus 3 = test: Antiviral activity against Parainfluenza virus 3 infected in African green monkey Vero cells assessed as inhibition of virus-induced cytopathic effect; type: functional; how it was run: as §1
Human alphaherpesvirus 1 [4] = test: Antiviral activity against thymidine kinase-deficient ACV-resistant Herpes simplex virus 1 KOS infected in HEL cells assessed as inhibition of virus-induced cytopathic effect; type: functional, cell-based; conditions: Human alphaherpesvirus 1, KOS
Influenza B virus = test: Antiviral activity against influenza B virus infected in HEL cells assessed as inhibition of virus-induced cytopathic effect; type: functional, cell-based
[5] = system: Vesicular stomatitis virus; test: Antiviral activity against Vesicular stomatitis virus infected in HEL cells assessed as inhibition of virus-induced cytopathic effect; type: functional, cell-based
Punta Toro virus = test: Antiviral activity against Punta Toro virus infected in African green monkey Vero cells assessed as inhibition of virus-induced cytopathic effect; type: functional; how it was run: as §1
Human betaherpesvirus 5 [6] = test: Antiviral activity against Human cytomegalovirus AD169 infected in HEL cells assessed as inhibition of virus-induced cytopathic effect; type: functional, cell-based; conditions: Human betaherpesvirus 5, AD169, HEL; how it was run: as §1
Human betaherpesvirus 5 [7] = test: Antiviral activity against Human cytomegalovirus Davis infected in HEL cells assessed as inhibition of virus-induced cytopathic effect; type: functional, cell-based; conditions: Human betaherpesvirus 5, Davis; how it was run: as §1
Influenza A virus = test: Antiviral activity against Influenza A virus (H1N1) infected in HEL cells assessed as inhibition of virus-induced cytopathic effect; type: functional, cell-based
Human alphaherpesvirus 1 [8] = test: Antiviral activity against wild type Herpes simplex virus 1 KOS infected in HEL cells assessed as inhibition of virus-induced cytopathic effect; type: functional, cell-based; conditions: Human alphaherpesvirus 1, KOS
Human alphaherpesvirus 3 [9] = test: Antiviral activity against wild type thymidine kinase-deficient Varicella-Zoster virus 07-1 infected in HEL cells assessed as inhibition of virus-induced plaque formation; type: functional, cell-based; conditions: Human alphaherpesvirus 3, 07-1, HEL
How it was run: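 HEL fibroblast monolayers were infected with 20 PFU of VZV and kept with varying compound concentrations. Plaques were counted once formation was complete in untreated infected controls.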

[10] = Selectivity index, ratio of CC50 for HEL cells to EC50 for wild type thymidine kinase expressing Varicella-Zoster virus Oka infected in HEL cells; type: toxicity, cell-based; conditions: human, read-out: Ratio CC50/EC50
[11] = Selectivity index, ratio of CC50 for HEL cells to EC50 for thymidine kinase-deficient ACV-resistant Herpes simplex virus 1 KOS infected in HEL cells; type: toxicity, cell-based; conditions: human, read-out: Ratio CC50/EC50
How it was run: (§2)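 EC50 is the concentration halving cytopathicity in HEL cells infected with 100 CCID50 HSV. […] Cells were counted by Coulter counter, and CC50 was read from plots of cell number (% of untreated) versus concentration. SI = CC50/EC50.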

[12] = Selectivity index, ratio of CC50 for HEL cells to EC50 for Herpes simplex virus 2 G infected in HEL cells; type: toxicity, cell-based; conditions: human, read-out: Ratio CC50/EC50; how it was run: as §2
[13] = Selectivity index, ratio of CC50 for HEL cells to EC50 for wild type Herpes simplex virus 1 KOS infected in HEL cells; type: toxicity, cell-based; conditions: human, read-out: Ratio CC50/EC50; how it was run: as §2
[14] = Selectivity index, ratio of CC50 for HEL cells to EC50 for wild type thymidine kinase-deficient Varicella-Zoster virus 07-1 infected in HEL cells; type: toxicity, cell-based; conditions: human, read-out: Ratio CC50/EC50

| Structure (SMILES) | EC50 (Vaccinia virus) [µM] | Activity (Sindbis virus) | Activity [1] | EC50 (Human alphaherpesvirus 2) [µM] | Activity [2] | EC50 (Human alphaherpesvirus 3 [3]) [µM] | CC50 (HEL) [µM] | Activity (Influenza A virus H3N2) | Activity (Feline coronavirus) | Activity (Coxsackievirus B4) | Activity (Human respirovirus 3) | EC50 (Human alphaherpesvirus 1 [4]) [µM] | Activity (Influenza B virus) | Activity [5] | Activity (Punta Toro virus) | EC50 (Human betaherpesvirus 5 [6]) [µM] | EC50 (Human betaherpesvirus 5 [7]) [µM] | Activity (Influenza A virus) | EC50 (Human alphaherpesvirus 1 [8]) [µM] | EC50 (Human alphaherpesvirus 3 [9]) [µM] | further results |
| --- | --- | --- | --- | --- | --- | --- | --- | --- | --- | --- | --- | --- | --- | --- | --- | --- | --- | --- | --- | --- | --- |
| COP(=O)(O)COCCn1cnc(N)nc1=O | > 100 | inactive | inactive | > 100 | inactive | > 100 | > 100 | inactive | inactive | inactive | inactive | > 100 | inactive | inactive | inactive | > 100 | > 100 | inactive | > 100 | > 100 |  |
| CC(C)(C)C(=O)OCOP(=O)(O)COCCn1cnc(N)nc1=O | > 275 | inactive | inactive | 142 | inactive | 40.7 | > 275 | inactive | inactive | inactive | inactive | 131 | inactive | inactive | inactive | 123 | 116 | inactive | 142 | 128 |  |
| Nc1cc(OCCOCP(=O)(O)O)nc(N)n1 | > 100 | inactive | inactive | 20 | inactive | 2.07 | 90.3 | inactive | inactive | inactive | inactive | 54 | inactive | inactive | inactive | > 100 | > 100 | inactive | 45 | 4.72 | selectivity ratio [10]: 19 to 44; selectivity ratio [11]: 1.72 to 4.5; selectivity ratio [12]: 1.72 to 4.5; selectivity ratio [13]: 1.72 to 4.5; selectivity ratio [14]: 19 to 44 |
| CCOC(=O)[C@H](Cc1ccccc1)NP(=O)(O)COCCn1cnc(N)nc1=O | > 100 | inactive | inactive | > 100 | inactive | > 100 | > 100 | inactive | inactive | inactive | inactive | > 100 | inactive | inactive | inactive | > 100 | > 100 | inactive | > 100 | > 100 |  |
| CC(C)OC(=O)OCOP(=O)(O)COCCn1cnc(N)nc1=O | > 100 | inactive | inactive | > 100 | inactive | 48.9 |  | inactive | inactive | inactive | inactive | > 100 | inactive | inactive | inactive | > 100 | > 100 | inactive | > 100 | 48.9 |  |
| CCCCCCCCCCCCCCCCCCOCCNc1ncn(CCOCP(=O)(OCCOCCCCCCCCCCCCCCCCCC)OCCOCCCCCCCCCCCCCCCCCC)c(=O)n1 | > 100 | inactive | inactive | > 100 | inactive | 44.7 |  | inactive | inactive | inactive | inactive | > 100 | inactive | inactive | inactive | > 100 | > 100 | inactive | > 100 | 100 |  |
| Nc1nc2c(ncn2COCCO)c(=O)[nH]1 [ACYCLOVIR] | > 250 |  |  | 0.18 |  |  | > 440 |  |  |  |  |  |  |  |  |  |  |  |  |  |  |
| CC(C)(C)C(=O)OCOP(=O)(COCCOc1cc(N)nc(N)n1)OCOC(=O)C(C)(C)C |  | inactive | inactive | 9.5 | inactive | 0.67 | 16.6 | inactive | inactive | inactive | inactive | 14.5 | inactive | inactive | inactive | 47.4 | 36.5 | inactive | 10 | 1.26 |  |
| Nc1ccn(C[C@@H](CO)OCP(=O)(O)O)c(=O)n1 [CIDOFOVIR] | 22.2 |  |  | 1.39 |  |  | 216 |  |  |  |  | 2.66 |  |  |  | 0.87 | 0.76 |  | 2.93 |  |  |
| Nc1nc(O)c2ncn(COC(CO)CO)c2n1 [GANCICLOVIR] | > 100 |  |  |  |  |  | ≥ 308 |  |  |  |  |  |  |  |  |  |  |  |  |  |  |
| CC(C)OC(=O)OCOP(=O)(COCCn1cnc(N)nc1=O)OCOC(=O)OC(C)C | > 100 | inactive | inactive | 22 | inactive | 15.3 |  | inactive | inactive | inactive | inactive | 22 | inactive | inactive | inactive | 26.2 | 20 | inactive | 22 | 23.2 |  |
| O=c1[nH]c(=O)n([C@H]2C[C@H](O)[C@@H](CO)O2)cc1/C=C/Br [BRIVUDINE] | 19.1 |  |  | 141 |  | 0.024 | 242 |  |  |  |  |  |  |  |  |  |  |  |  | 58.8 |  |
| CCCCCCCCCCCCCCCCCCOCCOP(=O)(COCCn1cnc(N)nc1=O)OCCOCCCCCCCCCCCCCCCCCC | > 100 | inactive | inactive | > 100 | inactive | > 4 |  | inactive | inactive | inactive | inactive | > 100 | inactive | inactive | inactive | > 20 | > 20 | inactive | > 100 | > 0.8 |  |
| CC(C)(C)C(=O)OCOP(=O)(O)COCCOc1cc(N)nc(N)n1 | > 100 | inactive | inactive | 29 | inactive | 2.54 | ≥ 100 | inactive | inactive | inactive | inactive | 54 | inactive | inactive | inactive | > 100 | > 100 | inactive | 39.5 | 5.91 |  |
